In ChEMBL document CHEMBL1143812, “A novel bis-tetrahydrofuranylurethane-containing nonpeptidic protease inhibitor (PI), GRL-98065, is potent against multiple-PI-resistant human immunodeficiency virus in vitro” (Antimicrob Agents Chemother, 2007):

Columns and labels:
[1] = test system: Human immunodeficiency virus 1; assay: Antiviral activity against ritonavir-resistant HIV1 in MT4 cells assessed as inhibition of p24 Gag protein expression by MTT assay; format: functional, organism-based; details: Human immunodeficiency virus 1, MT4
Method in brief: (§1)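 MT-4 cells (10^5/ml) infected with 100 TCID50s of wild-type or PI-resistant NL4-3 virus and incubated at 37°C with or without graded drug concentrations. On day 7, supernatant p24 Gag was measured by chemiluminescent enzyme immunoassay. […] Assays were run in duplicate or triplicate.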

[2] = test system: Human immunodeficiency virus 1; assay: Antiviral activity against idinavir-resistant HIV1 in MT4 cells assessed as inhibition of p24 Gag protein expression by MTT assay; format: functional, organism-based; details: Human immunodeficiency virus 1, MT4; method in brief: as §1
[3] = test system: Human immunodeficiency virus 1; assay: Antiviral activity against nelfinavir-resistant HIV1 in MT4 cells assessed as inhibition of p24 Gag protein expression by MTT assay; format: functional, organism-based; details: Human immunodeficiency virus 1, MT4; method in brief: as §1
[4] = test system: Human immunodeficiency virus 1; assay: Antiviral activity against atazanavir-resistant HIV1 in MT4 cells assessed as inhibition of p24 Gag protein expression by MTT assay; format: functional, organism-based; details: Human immunodeficiency virus 1, MT4; method in brief: as §1
[5] = test system: Human immunodeficiency virus 1; assay: Antiviral activity against lopinavir-resistant HIV1 in MT4 cells assessed as inhibition of p24 Gag protein expression by MTT assay; format: functional, organism-based; details: Human immunodeficiency virus 1, MT4; method in brief: as §1
[6] = test system: Human immunodeficiency virus 1; assay: Antiviral activity against amprenavir-resistant HIV1 in MT4 cells assessed as inhibition of p24 Gag protein expression by MTT assay; format: functional, organism-based; details: Human immunodeficiency virus 1, MT4; method in brief: as §1
[7] = test system: Human immunodeficiency virus 1; assay: Antiviral activity against HIV1 GRL98065p20 in MT4 cells assessed as inhibition of p24 Gag protein expression by MTT assay; format: functional, organism-based; details: Human immunodeficiency virus 1, MT4; method in brief: as §1
[8] = test system: Human immunodeficiency virus 1; assay: Antiviral activity against HIV1 GRL98065p30 in MT4 cells assessed as inhibition of p24 Gag protein expression by MTT assay; format: functional, organism-based; details: Human immunodeficiency virus 1, MT4; method in brief: as §1
[9] = test system: Human immunodeficiency virus 1; assay: Antiviral activity against HIV1 GRL98065p40 in MT4 cells assessed as inhibition of p24 Gag protein expression by MTT assay; format: functional, organism-based; details: Human immunodeficiency virus 1, MT4; method in brief: as §1
[10] = test system: Human immunodeficiency virus 1; assay: Antiviral activity against wild type HIV1 ERS104prc X4 in phytohemagglutininin-activated PBMCs assessed as inhibition of p24 Gag protein expression by MTT assay; format: functional, organism-based
Method in brief: (§2)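 PHA-activated PBMCs (10^6/ml) infected with 50 TCID50s of each isolate and cultured with or without drug in 10-fold serial dilutions. The read-out was supernatant p24 Gag by chemiluminescent enzyme immunoassay. Assays were run in duplicate or triplicate, with one donor per experiment and three donors in total.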

[11] = test system: Human immunodeficiency virus 1; assay: Antiviral activity against HIV1 MDR/TM X4 in phytohemagglutininin-activated PBMCs assessed as inhibition of p24 Gag protein expression by MTT assay; format: functional, organism-based
Method in brief: as §2, with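 “immunoassay. […]” for “immunoassay.”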

[12] = test system: Human immunodeficiency virus 1; assay: Antiviral activity against HIV1 MDR/MM R5 in phytohemagglutininin-activated PBMCs assessed as inhibition of p24 Gag protein expression by MTT assay; format: functional, organism-based
Method in brief: as §2, with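 “immunoassay. […]” for “immunoassay.”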

[13] = test system: Human immunodeficiency virus 1; assay: Antiviral activity against HIV1 MDR/JSL R5 in phytohemagglutininin-activated PBMCs assessed as inhibition of p24 Gag protein expression by MTT assay; format: functional, organism-based
Method in brief: as §2, with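 “immunoassay. […]” for “immunoassay.”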

[14] = test system: Human immunodeficiency virus 1; assay: Antiviral activity against HIV1 MDR/B X4 in phytohemagglutininin-activated PBMCs assessed as inhibition of p24 Gag protein expression by MTT assay; format: functional, organism-based
Method in brief: as §2, with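 “immunoassay. […]” for “immunoassay.”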

[15] = test system: Human immunodeficiency virus 1; assay: Antiviral activity against HIV1 MDR/C X4 in phytohemagglutininin-activated PBMCs assessed as inhibition of p24 Gag protein expression by MTT assay; format: functional, organism-based
Method in brief: as §2, with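 “immunoassay. […]” for “immunoassay.”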

[16] = test system: Human immunodeficiency virus 1; assay: Antiviral activity against HIV1 MDR/G X4 in phytohemagglutininin-activated PBMCs assessed as inhibition of p24 Gag protein expression by MTT assay; format: functional, organism-based; method in brief: as §2
[17] = test system: Human immunodeficiency virus 1; assay: Antiviral activity against HIV1 92UG029 X4 subtype A in phytohemagglutininin-activated PBMCs assessed as inhibition of p24 Gag protein expression by MTT assay; format: functional, organism-based
Method in brief: as §2, with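 “immunoassay. […]” for “immunoassay.”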

[18] = test system: Human immunodeficiency virus 1; assay: Antiviral activity against HIV1 92UG037 subtype A R5 in phytohemagglutininin-activated PBMCs assessed as inhibition of p24 Gag protein expression by MTT assay; format: functional, organism-based
Method in brief: as §2, with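 “immunoassay. […]” for “immunoassay.”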

[19] = test system: Human immunodeficiency virus 1; assay: Antiviral activity against HIV1 BaL R5 subtype B in phytohemagglutininin-activated PBMCs assessed as inhibition of p24 Gag protein expression by MTT assay; format: functional, organism-based; method in brief: as §2
[20] = test system: Human immunodeficiency virus 1; assay: Antiviral activity against HIV1 97ZA003 R5 subtype C in phytohemagglutininin-activated PBMCs assessed as inhibition of p24 Gag protein expression by MTT assay; format: functional, organism-based
Method in brief: as §2, with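 “immunoassay. […]” for “immunoassay.”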

[21] = test system: Human immunodeficiency virus 1; assay: Antiviral activity against HIV1 92TH019 R5 subtype E in phytohemagglutininin-activated PBMCs assessed as inhibition of p24 Gag protein expression by MTT assay; format: functional, organism-based
Method in brief: as §2, with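 “immunoassay. […]” for “immunoassay.”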

[22] = test system: Human immunodeficiency virus 1; assay: Antiviral activity against saquinavir-resistant HIV1 in MT4 cells assessed as inhibition of p24 Gag protein expression by MTT assay; format: functional, organism-based; details: Human immunodeficiency virus 1, MT4; method in brief: as §1
[23] = test system: Human immunodeficiency virus 1; assay: Antiviral activity against HIV1 LAI in MT2 cells assessed as inhibition of p24 Gag protein expression by MTT assay; format: functional, organism-based; details: Human immunodeficiency virus 1, LAI
Method in brief: (§3)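 MT-2 cells (2 × 10^4/ml) were infected with 100 TCID50s of the HIV-1LAI, HIV-2EHO or HIV-2ROD strain. They were cultured with serial drug concentrations at 37°C for 7 days. MTT was then added for 4 h at 37°C, formazan was dissolved in acidified isopropanol with 4% Triton X-100, and optical density was read. EC50 is the mean of three independent experiments, each run in duplicate.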

[24] = test system: Human immunodeficiency virus 2; assay: Antiviral activity against HIV2 EHO in MT2 cells assessed as inhibition of p24 Gag protein expression by MTT assay; format: functional, organism-based; details: Human immunodeficiency virus 2, EHO; method in brief: as §3
[25] = test system: Human immunodeficiency virus 2; assay: Antiviral activity against HIV2 ROD in MT2 cells assessed as inhibition of p24 Gag protein expression by MTT assay; format: functional, organism-based; details: Human immunodeficiency virus 2, ROD; method in brief: as §3
[26] = Cytotoxicity against human MT2 cells assessed as inhibition of p24 Gag protein expression by MTT assay; format: cell-based
[27] = test system: Human immunodeficiency virus 1; assay: Antiviral activity against HIV1 NL4-3 in MT4 cells by MTT assay; format: functional, organism-based; details: Human immunodeficiency virus 1, NL4-3, MT4

Structure (SMILES)	EC50 [1] [nM]	EC50 [2] [nM]	EC50 [3] [nM]	EC50 [4] [nM]	EC50 [5] [nM]	EC50 [6] [nM]	EC50 [7] [nM]	EC50 [8] [nM]	EC50 [9] [nM]	EC50 [10] [nM]	EC50 [17] [nM]	EC50 [18] [nM]	EC50 [19] [nM]	EC50 [20] [nM]	EC50 [21] [nM]	EC50 [23] [nM]	EC50 [24] [nM]	EC50 [25] [nM]	CC50 [26] [nM]	EC50 [27] [nM]	also measured
CC(C)(C)NC(=O)[C@@H]1CN(Cc2cccnc2)CCN1C[C@@H](O)C[C@@H](Cc1ccccc1)C(=O)N[C@H]1c2ccccc2C[C@H]1O	250	> 1000	270	388	> 1000	200	40	59	280	24	44	34	22	37	21	48	24	54	69800		EC50 [11]: > 1000 nM; EC50 [12]: > 1000 nM; EC50 [13]: > 1000 nM; EC50 [14]: > 1000 nM; EC50 [15]: > 1000 nM; EC50 [16]: 640 nM; EC50 [22]: > 1000 nM
Cc1c(O)cccc1C(=O)N[C@@H](CSc1ccccc1)[C@H](O)CN1C[C@H]2CCCC[C@H]2C[C@H]1C(=O)NC(C)(C)C							80	270			43	56	18	37	29	32	30	240	8100	33	
COC(=O)N[C@H](C(=O)N[C@@H](Cc1ccccc1)[C@@H](O)CN(Cc1ccc(-c2ccccn2)cc1)NC(=O)[C@@H](NC(=O)OC)C(C)(C)C)C(C)(C)C [ATAZANAVIR]	18	60	21	330	40	3	6	8	11	3.8	6	2.5	1.3	3.4	2.7	4.8	5	13	27600	4.2	EC50 [11]: 38 nM; EC50 [12]: 45 nM; EC50 [13]: 540 nM; EC50 [14]: 250 nM; EC50 [15]: 21 nM; EC50 [16]: 32 nM; EC50 [22]: 326 nM
Cc1cccc(C)c1OCC(=O)N[C@@H](Cc1ccccc1)[C@@H](O)C[C@H](Cc1ccccc1)NC(=O)[C@H](C(C)C)N1CCCNC1=O [LOPINAVIR]							34	60		7	7		5.3	7.3	3.3	7	2.6	4.9	> 100000		
CC(C)c1nc(CN(C)C(=O)N[C@H](C(=O)N[C@@H](Cc2ccccc2)C[C@H](O)[C@H](Cc2ccccc2)NC(=O)OCc2cncs2)C(C)C)cs1 [RITONAVIR]							130	300			71	41		39	30	54	210	260		33	
